Experimental data taken from ChEMBL document CHEMBL1255341, “Effect of ketoconazole on the pharmacokinetics of maribavir in healthy adults” (Antimicrob Agents Chemother, 2008).

What was measured:
Homo sapiens [1] = experiment: Tmax in human plasma assessed as VP 44469 at 400 mg, po administered with 400 mg ketoconazole after 7 days; format: ADME, organism-based; conditions: in vivo, 168 h
Method in brief: (§1)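 Fasted healthy adults got a single oral 400 mg dose, alone or 1 h after ketoconazole 400 mg orally, in crossover periods separated by 1 week. Blood taken predose and at 0.5, 1, 1.5, 2, 3, 4, 6, 8, 12, 16, 24 h; analytes measured by validated LC-MS/MS. Cmax and tmax read from the profiles; tmax ranks compared by ANOVA.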

Homo sapiens [2] = experiment: Toxicity in human assessed as dysgeusia at 400 mg, po after 24 hrs; format: organism-based; conditions: in vivo
Method in brief: (§2)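 Healthy volunteers (20 enrolled) given single oral 400 mg doses, with or without oral ketoconazole 400 mg 1 h before, in crossover with a 1-week washout. The investigator recorded all adverse events, grading severity and drug relatedness. Clinical labs ran the day before and after dosing, ECGs predose and at 2 and 4 h, and liver tests at the day-15 follow-up.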

[3] = Volume of distribution with respect to oral bioavailability in human at 400 mg, po after 24 hrs; format: ADME, organism-based; conditions: in vivo, read-out: Vss/F
Method in brief: (§3)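 Crossover in healthy adults: single fasted oral 400 mg dose, alone or 1 h after oral ketoconazole 400 mg, with a 1-week washout. Plasma drawn predose through 24 h and assayed by LC-MS/MS. λz from log-linear terminal-phase regression; t1/2 = 0.693/λz; CL/F = dose/AUC0-∞; Vz/F = dose/(λz × AUC0-∞). Nominal times used.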

[4] = Terminal elimination half-life in human at 400 mg, po administered with 400 mg ketoconazole after 7 days; format: ADME, organism-based; conditions: in vivo; method in brief: as §3
[5] = Apparent oral clearance in human at 400 mg, po administered with 400 mg ketoconazole after 7 days; format: ADME, organism-based; conditions: in vivo; method in brief: as §3
[6] = Tmax in human plasma at 400 mg, po administered with 400 mg ketoconazole after 7 days; format: ADME, organism-based; method in brief: as §1
Homo sapiens [7] = experiment: Cmax in human plasma assessed as VP 44469 at 400 mg, po after 24 hrs; format: ADME, organism-based; set-up: dose 400 mg, route oral; conditions: in vivo; method in brief: as §1
Homo sapiens [8] = experiment: AUC (0 to t) in human assessed as VP 44469 at 400 mg, po after 24 hrs; format: ADME, organism-based, Plasma; set-up: dose 400 mg, time < 24 hr, route oral; conditions: in vivo
Method in brief: (§4)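 Healthy adults (n = 20) in a two-sequence crossover with a 1-week washout. Single oral 400 mg dose after overnight fast, 4 h post-dose fast; ketoconazole 400 mg oral given 1 h before in the combination period. Plasma sampled predose and 0.5–24 h; validated LC-MS/MS after solid-phase extraction (5–1,000 ng/ml). AUC0-t by log-linear trapezoidal method; AUC0-∞ = AUC0-t + Clast/λz.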

Homo sapiens [9] = experiment: Drug excretion in human at 400 mg, po administered with 400 mg ketoconazole […]; format: ADME, organism-based; conditions: in vivo
Method in brief: (§5)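 24-h urine collected from the first void after the oral 400 mg dose, given alone or 1 h after ketoconazole 400 mg, in a crossover of healthy adults. Amount excreted (Ae) measured by LC-MS/MS after solid-phase extraction. Renal clearance = Ae/AUC0-24 from plasma sampled over 24 h.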

Homo sapiens [10] = experiment: Apparent oral clearance in human assessed as VP 44469 at 400 mg, po administered with 400 mg ketoconazole after 7 days; format: ADME, organism-based; conditions: in vivo, 168 h; method in brief: as §3
[11] = Tmax in human plasma at 400 mg, po after 24 hrs; format: ADME, organism-based; method in brief: as §1
Homo sapiens [12] = experiment: Terminal elimination half-life in human assessed as VP 44469 at 400 mg, po administered with 400 mg ketoconazole after 7 days; format: ADME, organism-based; conditions: in vivo, 168 h; method in brief: as §3
[13] = AUC (0 to t) in human at 400 mg, po administered with 400 mg ketoconazole after 7 days; format: ADME, organism-based; conditions: plasma; method in brief: as §4
Homo sapiens [14] = experiment: Terminal elimination half-life in human assessed as VP 44469 at 400 mg, po after 24 hrs; format: ADME, organism-based; conditions: in vivo; method in brief: as §3
Homo sapiens [15] = experiment: Cmax in human plasma assessed as VP 44469 at 400 mg, po administered with 400 mg ketoconazole after 7 days; format: ADME, organism-based; set-up: dose 400 mg, route oral; conditions: in vivo, 168 h; method in brief: as §1
Homo sapiens [16] = experiment: Volume of distribution with respect to oral bioavailability in human assessed as VP 44469 at 400 mg, po after 24 hrs; format: ADME, organism-based; conditions: in vivo; method in brief: as §3
Homo sapiens [17] = experiment: Toxicity in human assessed as adverse event at 400 mg, po after 24 hrs; format: organism-based; conditions: in vivo; method in brief: as §2
Homo sapiens [18] = experiment: Drug excretion in human assessed as VP 44469 at 400 mg, po after 24 hrs; format: ADME, organism-based; conditions: in vivo; method in brief: as §5
[19] = Renal clearance in human at 400 mg, po administered with 400 mg ketoconazole after 7 days; format: ADME, organism-based, Kidney; conditions: in vivo; method in brief: as §5
Homo sapiens [20] = experiment: Drug excretion in human at 400 mg, po after 24 hrs; format: ADME, organism-based; conditions: in vivo; method in brief: as §5
[21] = Terminal elimination half-life in human at 400 mg, po after 24 hrs; format: ADME, organism-based; conditions: in vivo; method in brief: as §3
Homo sapiens [22] = experiment: AUC (0 to t) in human assessed as VP 44469 at 400 mg, po administered with 400 mg ketoconazole after 7 days; format: ADME, organism-based, Plasma; conditions: in vivo, 168 h; method in brief: as §4
Homo sapiens [23] = experiment: Toxicity in human assessed as headache at 400 mg, po administered with 400 mg ketoconazole after 7 days; format: organism-based; conditions: in vivo, 168 h; method in brief: as §2
[24] = AUC (0 to infinity) in human at 400 mg, po after 24 hrs; format: ADME, organism-based; set-up: dose 400 mg, route oral, time infinity; conditions: plasma; method in brief: as §4
Homo sapiens [25] = experiment: Volume of distribution with respect to oral bioavailability in human assessed as VP 44469 at 400 mg, po administered with 400 mg ketoconazole after 7 days; format: ADME, organism-based; conditions: in vivo, 168 h; method in brief: as §3
Homo sapiens [26] = experiment: AUC (0 to infinity) in human assessed as VP 44469 at 400 mg, po after 24 hrs; format: ADME, organism-based, Plasma; set-up: dose 400 mg, time infinity, route oral; conditions: in vivo; method in brief: as §4
Homo sapiens [27] = experiment: Toxicity in human assessed as adverse event at 400 mg, po administered with 400 mg ketoconazole after 7 days; format: organism-based; conditions: in vivo, 168 h; method in brief: as §2
Homo sapiens [28] = experiment: Drug excretion in human assessed as VP 44469 at 400 mg, po administered with 400 mg ketoconazole […]; format: ADME, organism-based; conditions: in vivo
[29] = Cmax in human plasma at 400 mg, po after 24 hrs; format: ADME, organism-based; set-up: dose 400 mg, route oral; method in brief: as §1
Homo sapiens [30] = experiment: Tmax in human plasma assessed as VP 44469 at 400 mg, po after 24 hrs; format: ADME, organism-based; conditions: in vivo; method in brief: as §1
[31] = Apparent oral clearance in human at 400 mg, po after 24 hrs; format: ADME, organism-based; conditions: in vivo; method in brief: as §3
[32] = Cmax in human plasma at 400 mg, po administered with 400 mg ketoconazole after 7 days; format: ADME, organism-based; set-up: dose 400 mg, route oral; method in brief: as §1
Homo sapiens [33] = experiment: Apparent oral clearance in human assessed as VP 44469 at 400 mg, po after 24 hrs; format: ADME, organism-based; conditions: in vivo; method in brief: as §3
Homo sapiens [34] = experiment: Renal clearance in human assessed as VP 44469 at 400 mg, po after 24 hrs; format: ADME, organism-based, Kidney; conditions: in vivo; method in brief: as §5
Homo sapiens [35] = experiment: AUC (0 to infinity) in human assessed as VP 44469 at 400 mg, po administered with 400 mg ketoconazole after 7 days; format: ADME, organism-based, Plasma; set-up: dose 400 mg, route oral, time infinity; conditions: in vivo, 168 h; method in brief: as §4
[36] = AUC (0 to infinity) in human at 400 mg, po administered with 400 mg ketoconazole after 7 days; format: ADME, organism-based; set-up: dose 400 mg, time infinity, route oral; conditions: plasma; method in brief: as §4
Homo sapiens [37] = experiment: Toxicity in human assessed as dysgeusia at 400 mg, po administered with 400 mg ketoconazole after 7 days; format: organism-based; conditions: in vivo, 168 h; method in brief: as §2
[38] = Volume of distribution with respect to oral bioavailability in human at 400 mg, po administered with 400 mg ketoconazole after 7 days; format: ADME, organism-based; conditions: in vivo, read-out: Vss/F; method in brief: as §3
[39] = AUC (0 to t) in human at 400 mg, po after 24 hrs; format: ADME, organism-based; set-up: time < 24 hr, dose 400 mg, route oral; conditions: plasma; method in brief: as §4
Homo sapiens [40] = experiment: Renal clearance in human assessed as VP 44469 at 400 mg, po administered with 400 mg ketoconazole […]; format: ADME, organism-based, Kidney; conditions: in vivo

CC(C)Nc1nc2cc(Cl)c(Cl)cc2n1[C@H]1O[C@@H](CO)[C@H](O)[C@@H]1O [MARIBAVIR]
Tmax (Homo sapiens [1]): 5.5 h | Activity (Homo sapiens [2]): 47% | Vd/F [3]: 27.5 L | half-life [4]: 6.88 h | CL/F [5]: 38.7 mL/min | Tmax [6]: 1.9 h | Cmax (Homo sapiens [7]): 1600 ng/mL | AUC (Homo sapiens [8]): 15.6 µg·h/mL | Activity (Homo sapiens [9]): 9.86 mg | CL/F (Homo sapiens [10]): 21.1 L/h | Tmax [11]: 1.7 h | t1/2 (Homo sapiens [12]): 11.8 h | AUC(0-t) at 168 h [13]: 173 µg·h/mL | t1/2 (Homo sapiens [14]): 6.83 h | Cmax (Homo sapiens [15]): 1000 ng/mL | Vss/F (Homo sapiens [16]): 235 L | Activity (Homo sapiens [17]): 47% | Activity (Homo sapiens [18]): 110 mg | CL renal at 168 h [19]: 0.953 mL/min | Activity (Homo sapiens [20]): 4.12 mg | half-life [21]: 5.73 h | AUC (Homo sapiens [22]): 14.7 µg·h/mL | Activity (Homo sapiens [23]): 10% | AUC(0-inf) [24]: 126 µg·h/mL | Vz/F (Homo sapiens [25]): 342 L | AUC (Homo sapiens [26]): 17.4 µg·h/mL | Activity (Homo sapiens [27]): 45% | Activity (Homo sapiens [28]): 95 mg | Cmax [29]: 19800 ng/mL | Tmax (Homo sapiens [30]): 2.5 h | CL/F [31]: 59.3 mL/min | Cmax [32]: 21800 ng/mL | CL/F (Homo sapiens [33]): 23.8 L/h | CL_renal (Homo sapiens [34]): 7637 mL/h | AUC (Homo sapiens [35]): 20.5 µg·h/mL | AUC(0-inf) [36]: 194 µg·h/mL | Activity (Homo sapiens [37]): 35% | Vd/F [38]: 21.6 L | AUC(0-t) at 24 h [39]: 119 µg·h/mL | CL_renal (Homo sapiens [40]): 6876 mL/h
